Bioassay records as filed in PubChem BioAssay.
The list is not random: actives were taken first. Their share in the collection is about 2.6%.
ABHD5 PLIN5 PPI: ABHD5-PLIN5 interaction inhibitors, primary screen, cell lysate, split luciferase complementation, luminescence. inhibition, % at 4 µM. AID 602281, 2012. Split G. princeps luciferase complementation, 4 h. 360,000 tested, 0.78% active;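 active means inhibition above the mean inhibition across every tested compound plus 3 SD, cut at about 22% in these data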
Target sequence (Q00G26 whole entry, looked up): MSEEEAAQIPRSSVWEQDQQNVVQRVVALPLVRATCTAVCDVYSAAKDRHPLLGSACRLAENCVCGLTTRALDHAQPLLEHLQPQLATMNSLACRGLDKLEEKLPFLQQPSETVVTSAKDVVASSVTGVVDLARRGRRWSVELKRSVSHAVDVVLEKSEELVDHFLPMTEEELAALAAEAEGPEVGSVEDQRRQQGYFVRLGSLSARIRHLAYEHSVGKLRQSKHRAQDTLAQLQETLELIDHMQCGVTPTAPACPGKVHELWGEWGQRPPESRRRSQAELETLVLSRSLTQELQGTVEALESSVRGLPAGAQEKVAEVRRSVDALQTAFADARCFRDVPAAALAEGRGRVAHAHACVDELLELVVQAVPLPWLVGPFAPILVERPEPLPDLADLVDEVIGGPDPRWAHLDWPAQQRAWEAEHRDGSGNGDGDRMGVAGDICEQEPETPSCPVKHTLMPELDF
Target sequence (Q8WTS1 whole entry, looked up): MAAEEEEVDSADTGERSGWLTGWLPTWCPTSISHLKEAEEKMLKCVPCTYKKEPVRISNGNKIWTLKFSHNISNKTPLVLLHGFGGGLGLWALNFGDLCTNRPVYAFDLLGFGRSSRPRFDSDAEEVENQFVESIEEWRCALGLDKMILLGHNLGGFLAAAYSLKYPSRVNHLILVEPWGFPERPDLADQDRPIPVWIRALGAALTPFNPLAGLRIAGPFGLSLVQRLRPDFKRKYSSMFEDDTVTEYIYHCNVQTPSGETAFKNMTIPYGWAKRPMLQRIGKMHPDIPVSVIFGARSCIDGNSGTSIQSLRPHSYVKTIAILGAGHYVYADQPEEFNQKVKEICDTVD
core dimer inh: inhibitors of HCV core protein dimerization, primary screen, biochemical, TR-FRET, high-throughput. TR-FRET GST/Flag-core106 dimerization, 1536-well. 300,000 tested, 0.33% active. inhibition, % at 5 µM;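 active means inhibition above the mean of all tested compounds plus 3 SD, set per screening campaign, cut at about 45% in these data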
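Material: GST/Flag-tagged HCV core106 proteins. Incubation: 4 h, 22.5 °C incubation. Read-out basis: inhibition (%) from 671 over 617 nm ratio. Measured by: TR-FRET, excitation 340 nm, emission 617 and 671 nm.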
NadD block: inhibitors of S. aureus NadD, primary screen, biochemical, colorimetric, uHTS | Nicotinate-nucleotide adenylyltransferase NadD (Staphylococcus aureus N315) | purified NadD enzyme, colorimetric absorbance read-out | inhibition, % at 20 µM | 360,000 tested, 0.78% active; in the data active means inhibition above about 26%
rCAG RNA binder: binders of r(CAG) RNA repeats, primary screen, biochemical, fluorescence | inhibition, % at 3 µM | AID 651821, 2012 | 370,000 tested, 1.3% active | r(CAG) RNA repeat, TO-PRO-1 dye displacement fluorescence;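 active means inhibition above the plate cutoff, the mean of all test compounds on that plate plus 3 SD, cut at about 35% in these data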;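 further: higher means more dye released from RNA so lower well fluorescence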
rCAG bind conf: small molecules binding CAG repeat RNA – biochemical, fluorescence, confirmation; shares compounds with rCAG RNA binder; r(CAG) RNA repeat, TO-PRO-1 dye displacement fluorescence; inhibition, % at 3 µM; 4,300 tested, 70% active; AID 652065, 2013;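 active means inhibition above a per-plate cutoff, the mean inhibition of sample wells plus 3 SD, cut at about 35% in these data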;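 further: loss of TO-PRO-1 fluorescence as compound displaces dye from 1x1 AA loop RNA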
dCAG dye counter: displacement of TO-PRO-1 from CAG DNA duplex, counter-screen for rCAG RNA repeat binder project, biochemical, fluorescence, TO-PRO-1 dye, d(CAG) DNA oligo | shares compounds with rCAG RNA binder | d(CAG) DNA oligo TO-PRO-1 dye displacement | inhibition, % at 3 µM | 4,300 tested, 94% active | AID 652068, 2013;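 active means inhibition above its plate's cutoff, the mean test-well inhibition plus 3 SD, cut at about 4.8% in these data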;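 further: hits displace the dye from DNA and so lower well fluorescence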
dCAG dye DR: inhibitors of DNA CAG/GTC TO-PRO-1 complex, dose response, counter-screen for rCAG RNA repeat binder project, biochemical, fluorescence, TO-PRO-1 dye; 250 tested, 20% active; shares compounds with rCAG RNA binder; IC50, µM; DNA CAG/GTC duplex TO-PRO-1 dye displacement fluorescence; in the data active means IC50 below about 10 µM
Large screens that a line does not name were inactive (follow-up assays come after a bar, where shown).

COc1cccc(/C=C2\CC3(OC(=O)C(C)(C)C)CCCN2C3)c1 (configuration not stated)	none (no result: ABHD5 PLIN5 PPI, core dimer inh, NadD block)
CCc1nnc(NS(=O)(=O)c2ccc(N/C=C/C(=O)c3ccc(C)cc3)cc2)s1	rCAG RNA binder 50 | rCAG bind conf 72 | dCAG dye counter 34 | dCAG dye DR 9.6
CC(Nc1nc(-c2ccc(F)cc2)cs1)c1nc2cc(Cl)c(Cl)cc2n1CCCO (configuration not stated)	none
CCc1nnc(NS(=O)(=O)c2ccc(N/C=C\C(=O)c3ccc(F)cc3)cc2)s1	rCAG RNA binder 48 | rCAG bind conf 61 | dCAG dye counter 23
Cc1cc(/C=C2\SC(=S)NC2=O)c(C)n1-c1ccc(O)cc1	rCAG RNA binder 49 | rCAG bind conf 42 | dCAG dye counter 14
CC1(c2nc3ccccc3[nH]2)CCCC2=Nc3ccccc3CN21 (configuration not stated)	none (no result: core dimer inh)
CCc1ccc(-n2c(=S)sc3c(=O)n(-c4ccccc4)c(SCC(=O)O)nc32)cc1	rCAG RNA binder 41.5 | rCAG bind conf inactive | dCAG dye counter 6.9
CCCn1nc([N+](=O)[O-])c(C(C#N)c2nc3ccccc3o2)c(Cl)c1=O (configuration not stated)	rCAG RNA binder 80 | rCAG bind conf 77 | dCAG dye counter 37
Cc1cc(C(=O)CSc2nnc(-c3cccs3)n2Cc2ccccc2)c(C)n1C	none
CCOC(=O)c1ccccc1-c1csc(NS(=O)(=O)c2ccc(Cl)cc2)n1	rCAG RNA binder 76 | rCAG bind conf 70 | dCAG dye counter 33 | dCAG dye DR inactive
Clc1ccc(-n2c(SCc3cccc4ccccc34)nnc2-c2ccccn2)cc1	none (no result: ABHD5 PLIN5 PPI, core dimer inh, NadD block)
COc1cccc(Nc2nc3ccccc3nc2NS(=O)(=O)c2cccs2)c1	rCAG RNA binder 74 | rCAG bind conf 88 | dCAG dye counter 59
COc1ccc(C2=NN(c3nc4ccccc4s3)C(=O)/C2=C\N(C)C)cc1	rCAG RNA binder 46 | rCAG bind conf 38 | dCAG dye counter 13
N#CC1=C(S)N(c2ccccc2)C(c2ccc(-c3ccccc3Cl)o2)NC1=O (configuration not stated)	rCAG RNA binder 52 | rCAG bind conf 76 | dCAG dye counter 40
O=C(O)C/C(=C\c1cc(Cl)c2c(c1)OCO2)c1nc2ccccc2s1	rCAG RNA binder 47 | rCAG bind conf 45 | dCAG dye counter 18
CC(C)C1Nc2c(O)cc(Cl)c([N+](=O)[O-])c2C2C=CCC21 (configuration not stated)	rCAG RNA binder 37.0 (no result: core dimer inh) | rCAG bind conf inactive | dCAG dye counter inactive
O=C(O)c1cc(N=Cc2c(O)c3ccccc3oc2=O)ccc1O	rCAG RNA binder 38 (no result: core dimer inh) | rCAG bind conf inactive | dCAG dye counter inactive
COC(=O)[C@]12C[C@H](CC(=O)N3CCSCC3)C(=O)N(Cc3ccccc3)C1=C[C@H](C1CCCC1)O[C@@H]2C	none (no result: ABHD5 PLIN5 PPI, core dimer inh, NadD block)
Cc1cc(C)c(C)c(S(=O)(=O)N2CCC(C(=O)N3CCN(c4ccc(F)cc4)CC3)CC2)c1C	none (no result: core dimer inh)
Cc1ccc(CCNC(=O)C2CCN(S(=O)(=O)c3ccc4nc5c(c(C(=O)O)c4c3)CCCC5)CC2)cc1	rCAG RNA binder 50 | rCAG bind conf inactive | dCAG dye counter 9.0
O=C1NC(=S)S/C1=C\c1cc(Cl)cc(Cl)c1O	rCAG RNA binder 38 (no result: core dimer inh) | rCAG bind conf 47 | dCAG dye counter 15
COc1ccc(NC(=S)N2CCN(c3ccc4c(c3)C3CCN(C(=O)OCc5ccccc5)C4C3)CC2)c(OC)c1 (configuration not stated)	none (no result: core dimer inh)
O=C1C2Sc3[nH]c(=O)sc3C(c3ccccc3)C2C(=O)N1c1ccc(Cl)cc1 (configuration not stated)	rCAG RNA binder 35.9 | rCAG bind conf inactive | dCAG dye counter 8.7
COC(=O)Cn1c(=O)c2c(n(Cc3ccccc3)c1=O)N/C(=C/c1ccc(OC)cc1)C2=O	rCAG RNA binder 74.6 | rCAG bind conf 79.3 | dCAG dye counter 33.7 | dCAG dye DR 4.02
O=C(O)/C(CC(=O)c1ccc(Cl)cc1)=N/Nc1ccc([N+](=O)[O-])cc1[N+](=O)[O-]	rCAG RNA binder 92 | rCAG bind conf 90 | dCAG dye counter 66
CCOC(=O)c1sc(N2N=C(C)/C(=C\c3ccc(OCC(=O)OC)cc3)C2=O)nc1C	rCAG RNA binder 52 | rCAG bind conf 45 | dCAG dye counter 10
CCc1cccc(NC(=O)C2CCN(c3ncnc4sc(C)c(C)c34)CC2)c1	none (no result: core dimer inh)
O=C(NCc1ccncc1)[C@@H]1CCCN1C(=O)[C@@H]1CCCN1	none (no result: core dimer inh)
O=C(O)c1ccc(NC(=S)NC(=O)C(c2ccccc2)c2ccccc2)cc1	none
O=C(CCN1C(=O)/C(=C/c2cccs2)SC1=S)Nc1ccc(C(=O)O)cc1	rCAG RNA binder 48.1 | rCAG bind conf 35.3 | dCAG dye counter 8.1
S=c1[nH]nc(-c2cc(-c3ccccc3)n[nH]2)n1/N=C/c1cccc(Cl)c1	rCAG RNA binder 35.4 | rCAG bind conf 69.7 | dCAG dye counter 32.1 | dCAG dye DR inactive
CCOc1ccc(CCN2C(=O)C(=O)N([C@@H](Cc3ccccc3)CN3CCC[C@@H]3CN3C(=O)C(=O)NC[C@@H]3Cc3ccc(O)cc3)C[C@@H]2Cc2ccccc2)cc1	none (no result: core dimer inh)
CCCOc1ccc(C(=O)NNC(=S)NC(=O)c2ccccc2[N+](=O)[O-])cc1	rCAG RNA binder 36 | rCAG bind conf inactive | dCAG dye counter 7.0
COc1cc(/C=C2/SC(=S)N(CC(=O)O)C2=O)ccc1OC(=O)c1cccs1	rCAG RNA binder 60 | rCAG bind conf 72 | dCAG dye counter 34 | dCAG dye DR inactive
CCn1nc([N+](=O)[O-])c(C(C#N)c2nc3cc(C(F)(F)F)ccc3s2)c(Cl)c1=O (configuration not stated)	rCAG RNA binder 94 | rCAG bind conf 87 | dCAG dye counter 60
O=C(CCC1CCCCC1)Nc1cccc(C(=O)Nc2ccc(C(=O)O)cc2)c1	rCAG RNA binder 35 | rCAG bind conf inactive | dCAG dye counter 5.5
COC(=O)C1=C(C)N=c2s/c(=C/c3cccs3)c(=O)n2C1c1ccc(F)cc1 (configuration not stated)	none
COc1ccc(N2CCN(c3nc4ccccc4nc3NS(=O)(=O)c3ccccc3)CC2)cc1	rCAG RNA binder 57.0 | rCAG bind conf 62.1 | dCAG dye counter 24.2
COc1cccc(C(=O)Nc2nnc(S(=O)(=O)N(C)Cc3ccccc3)s2)c1	none
Cc1nc(Nc2nc(-c3ccccc3)cc(=O)[nH]2)nc2ccccc12	rCAG RNA binder 36.7 | rCAG bind conf inactive | dCAG dye counter 6.5
